From ChEMBL document CHEMBL1828608, “A chrysin analog exhibited strong inhibitory activities against both PGE2 and NO production” (Eur J Med Chem, 2011)

Target: T1, Nitric oxide synthase, inducible (Mus musculus) (UniProt P29477)
T1 sequence (whole entry): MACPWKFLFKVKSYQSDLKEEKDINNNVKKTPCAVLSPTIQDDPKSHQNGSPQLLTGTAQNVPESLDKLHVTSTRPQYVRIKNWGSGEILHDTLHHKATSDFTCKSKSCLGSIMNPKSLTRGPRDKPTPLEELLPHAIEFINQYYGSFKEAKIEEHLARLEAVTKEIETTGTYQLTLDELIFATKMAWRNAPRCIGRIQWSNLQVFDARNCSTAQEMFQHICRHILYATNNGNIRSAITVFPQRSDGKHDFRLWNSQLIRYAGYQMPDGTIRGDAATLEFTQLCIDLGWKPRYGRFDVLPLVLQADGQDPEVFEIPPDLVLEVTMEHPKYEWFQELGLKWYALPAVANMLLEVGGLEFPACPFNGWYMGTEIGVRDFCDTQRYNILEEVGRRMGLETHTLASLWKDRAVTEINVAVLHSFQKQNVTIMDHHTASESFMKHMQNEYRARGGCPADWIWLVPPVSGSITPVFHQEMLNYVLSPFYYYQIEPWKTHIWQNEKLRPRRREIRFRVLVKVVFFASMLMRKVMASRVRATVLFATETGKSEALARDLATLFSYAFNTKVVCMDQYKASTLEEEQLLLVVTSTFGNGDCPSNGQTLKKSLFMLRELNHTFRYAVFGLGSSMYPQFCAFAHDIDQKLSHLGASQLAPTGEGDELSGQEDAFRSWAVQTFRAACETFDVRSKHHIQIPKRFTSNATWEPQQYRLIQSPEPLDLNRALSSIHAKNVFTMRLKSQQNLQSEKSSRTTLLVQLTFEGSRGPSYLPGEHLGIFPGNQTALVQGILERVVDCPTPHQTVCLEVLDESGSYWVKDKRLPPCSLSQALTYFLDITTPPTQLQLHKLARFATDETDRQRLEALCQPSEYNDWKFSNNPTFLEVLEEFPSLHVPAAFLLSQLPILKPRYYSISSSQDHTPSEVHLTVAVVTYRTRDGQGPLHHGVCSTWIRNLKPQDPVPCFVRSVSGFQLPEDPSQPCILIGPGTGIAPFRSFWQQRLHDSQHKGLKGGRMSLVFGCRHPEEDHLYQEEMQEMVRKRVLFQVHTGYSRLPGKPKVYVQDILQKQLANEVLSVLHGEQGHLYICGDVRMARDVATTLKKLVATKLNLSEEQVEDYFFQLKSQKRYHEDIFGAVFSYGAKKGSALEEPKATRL
Assay: Inhibition of iNOS-mediated NO production in LPS-induced mouse RAW264.7 cells at 10 uM after 24 hrs by griess method
Type: cell-based
Summary of the method: (§1)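 RAW 264.7 cells in DMEM with 10% FBS and 1% antibiotics at 37 °C, 5% CO₂, plated at 2 × 10⁵ cells/well and pre-incubated 2 h. Compound and LPS were then added together for 24 h. Medium readouts: for NO, nitrite by Griess reagent at OD 550 nm; for PGE₂, commercial ELISA.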

| SMILES | inhibition [%] |
| --- | --- |
| Cc1c(O)cc(O)c2c(=O)cc(-c3ccccc3)oc12 | 3.7 |
| O=c1cc(-c2ccccc2)oc2c(-c3ccsc3)c(O)cc(O)c12 | 7.6 |
| O=c1cc(-c2ccccc2)oc2c(-c3ccncc3)c(O)cc(O)c12 | 29.1 |
| O=c1cc(-c2ccccc2)oc2c(-c3ccoc3)c(O)cc(O)c12 | 8.3 |
| O=c1cc(-c2ccccc2)oc2cc(O)cc(O)c12 | 8.9 |
| O=c1cc(-c2ccccc2)oc2c(-c3cccnc3)c(O)cc(O)c12 | 16.7 |

Test system: not listed separately
Assay: Cytotoxicity against mouse RAW264.7 cells assessed as reduction in cell viability at 10 uM after 24 hrs by MTT assay

| SMILES | reduction in viability at 24 h, 10 µM [%] |
| --- | --- |
| Cc1c(O)cc(O)c2c(=O)cc(-c3ccccc3)oc12 | < 10 |
| O=c1cc(-c2ccccc2)oc2c(-c3ccsc3)c(O)cc(O)c12 | < 10 |
| O=c1cc(-c2ccccc2)oc2c(-c3ccncc3)c(O)cc(O)c12 | < 10 |
| O=c1cc(-c2ccccc2)oc2c(-c3ccoc3)c(O)cc(O)c12 | < 10 |
| O=c1cc(-c2ccccc2)oc2c(-c3cccnc3)c(O)cc(O)c12 | < 10 |

Target: T2, Prostaglandin G/H synthase 2 (Mus musculus) (UniProt Q05769)
T2 sequence (whole entry): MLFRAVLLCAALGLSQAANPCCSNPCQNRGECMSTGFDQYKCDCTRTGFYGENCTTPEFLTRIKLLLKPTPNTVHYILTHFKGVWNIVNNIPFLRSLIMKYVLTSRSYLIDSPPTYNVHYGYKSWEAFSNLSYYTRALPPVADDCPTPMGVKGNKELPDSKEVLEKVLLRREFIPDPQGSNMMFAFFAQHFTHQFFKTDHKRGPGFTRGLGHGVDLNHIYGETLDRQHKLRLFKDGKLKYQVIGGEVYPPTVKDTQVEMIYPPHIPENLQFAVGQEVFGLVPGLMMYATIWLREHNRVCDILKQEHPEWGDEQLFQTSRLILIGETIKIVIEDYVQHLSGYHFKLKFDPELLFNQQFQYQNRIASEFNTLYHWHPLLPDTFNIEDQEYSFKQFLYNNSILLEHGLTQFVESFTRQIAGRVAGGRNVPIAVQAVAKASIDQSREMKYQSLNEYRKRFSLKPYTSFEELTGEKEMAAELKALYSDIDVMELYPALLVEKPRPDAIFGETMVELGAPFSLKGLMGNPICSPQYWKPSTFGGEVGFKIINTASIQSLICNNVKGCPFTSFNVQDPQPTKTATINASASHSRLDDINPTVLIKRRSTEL
Assay: Inhibition of COX2-mediated PGE2 production in LPS-induced mouse RAW264.7 cells at 10 uM after 24 hrs by ELISA
Type: cell-based
Summary of the method: as §1

| SMILES | inhibition [%] |
| --- | --- |
| Cc1c(O)cc(O)c2c(=O)cc(-c3ccccc3)oc12 | 44.3 |
| O=c1cc(-c2ccccc2)oc2c(-c3ccsc3)c(O)cc(O)c12 | 31.4 |
| O=c1cc(-c2ccccc2)oc2c(-c3ccncc3)c(O)cc(O)c12 | 92.4 |
| O=c1cc(-c2ccccc2)oc2c(-c3ccoc3)c(O)cc(O)c12 | 26.7 |
| O=c1cc(-c2ccccc2)oc2cc(O)cc(O)c12 | 74 |
| O=c1cc(-c2ccccc2)oc2c(-c3cccnc3)c(O)cc(O)c12 | 48.1 |
